Measurements from different studies.
Each line is one published result; the experiments were not run side by side.

SMILES | target or system | test | system | conditions | quantity | value
O=C(O)c1ccccc1Nc1cccc(C(F)(F)F)c1 | U-87 MG | cell growth or viability, SRB | – | 48 h | GI50 | > 30 µM
C=CC(=O)NC1CCN(c2ncc3ncnc(Nc4ccc(Oc5ccc6c(c5)ncn6C)c(C)c4)c3n2)CC1 | HCC15 | cell growth or viability | – | – | EC50 | 0.22 µM
O=C(O)c1cn(C2CC2)c2cc(N3CCNCC3)c(F)cc2c1=O | Klebsiella aerogenes | microbial growth | ATCC35029 | – | MIC | 2 µM
C=CC(=O)c1cccnc1Nc1cc(C(F)(F)F)ccc1OC | U-87 MG | cell growth or viability, SRB | – | 48 h | GI50 | 7.72 µM
COc1cccc(C(=O)COc2nc(C)cc(C)c2C#N)c1 | Leishmania infantum | parasite growth | mouse Macrophage | intracellular, amastigote | EC50 | > 64 µM
CC(C)(C)OC(=O)N[C@H]1CCN(c2cc(C(=O)NCC(=O)O)ccc2NC(=O)c2cc(Br)c(Br)[nH]2)C1 | Klebsiella aerogenes | microbial growth, broth dilution | ATCC13408 | – | MIC | > 32 µg/mL
Cc1cc(C)nc(SCC(=O)c2cccs2)n1 | Leishmania infantum | parasite growth | mouse Macrophage | intracellular, amastigote | EC50 | > 64 µM
CC(=NNC(=O)COc1ccc2c(C)c(Cc3ccccc3)c(=O)oc2c1C)c1ccc(Br)cc1 | HCT-116 | cell growth or viability, MTT | – | 0.2 µg/mL | viability | 66%
Cc1cc(C)c(C#N)c(OCC(=O)c2ccccc2)n1 | Leishmania infantum | parasite growth | mouse Macrophage | intracellular, amastigote | EC50 | > 64 µM
Cc1[nH]c(C(=O)Nc2ccc(C(=O)NCC(=O)O)cc2N2CCN(C(=O)OC(C)(C)C)CC2)c(Cl)c1Cl | Klebsiella aerogenes | microbial growth, broth dilution | ATCC13408 | – | MIC | > 32 µg/mL
Cc1cc(C)c(C#N)c(SCC(=O)c2ccccn2)n1 | Leishmania infantum | parasite growth | mouse Macrophage | intracellular, amastigote | EC50 | 45.5 µM
Cl.N[C@@H]1CCN(c2cc(C(=O)NCC(=O)O)ccc2NC(=O)c2cc(Br)c(Br)[nH]2)C1 | Klebsiella aerogenes | microbial growth, broth dilution | ATCC13408 | – | MIC | > 32 µg/mL
